Rows were chosen to be rich in hits. Some 1.4% of all compounds tested hit in one or more screens of this group.
DTT redox prof: compounds producing H2O2 with reducing agent – biochemical, NIH compound library profiling, artefact control for MLSCN library redox annotation, primary screen; DTT-dependent redox cycling H2O2, phenol red/HRP absorbance; 100% = 100 µM peroxide control, 0% = buffer; activation, % at 10 µM; 200,000 tested, 0.03% active; AID 878, 2007;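 active = activation of at least 50% relative to the plate's high and low controls in the primary single-dose screen; inactive = activation below 50%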;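 also: compound incubated with DTT at 0.8 mM final as the reducing agent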
UBC9 SUMO inh: inhibitors of in vitro SUMOylation cascade, primary screen, biochemical, HTRF, uHTS | SUMO-conjugating enzyme UBC9 (Homo sapiens), P63279 | HTRF SUMOylation assay, SAE1/SAE2 + UBC9 | inhibition, % at 35 µM | 290,000 tested, 0.36% active | AID 2006, 2009; in the data active = inhibition above about 50%, passing the limit was not always enough
Apaf1 inhib: inhibitors of human Apaf-1 apoptosome, primary screen, biochemical, DEVD-Rh110 fluorescence, uHTS | reconstituted apoptosome caspase-3 activity | inhibition, % at 20 µM | 330,000 tested, 0.71% active | AID 489030, 2010; active = inhibition of at least 40% at 20 µM
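System: reconstituted apoptosome with Apaf-1, cytochrome c, caspase-9, procaspase-3, dATP; Signal: Rh110 fluorescence intensity; Schedule: 30 min compound preincubation, 50 min activation, room temperature; Reagent: cytochrome c trigger plus (Z-DEVD)2-Rh110 caspase-3 substrate.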
GSTO1 inh: inhibitors of recombinant GSTO1, primary screen, counter-screen for RBBP9 inhibitor project, biochemical, fluorescence polarization; activity-based probe fluorescence polarization; 300,000 tested, 1.1% active; Glutathione S-transferase omega-1 (Homo sapiens), P78417; inhibition, % at 5.96 µM; AID 1974, 2009;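 active = inhibition above the campaign mean inhibition plus 3 SD, cut at about 35% in these data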
HKDC1 inh: HKDC1 hexokinase inhibitors, primary screen, biochemical, fluorescence, uHTS; AID 493160, 2011; 340,000 tested, 0.16% active; recombinant HKDC1, G6PDH/diaphorase resazurin coupled fluorescence; inhibition, % at 20 µM;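 active = inhibition above about 35% when tested at 20 µM, limit read from the data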
Target sequence (Q2TB90 whole entry, looked up): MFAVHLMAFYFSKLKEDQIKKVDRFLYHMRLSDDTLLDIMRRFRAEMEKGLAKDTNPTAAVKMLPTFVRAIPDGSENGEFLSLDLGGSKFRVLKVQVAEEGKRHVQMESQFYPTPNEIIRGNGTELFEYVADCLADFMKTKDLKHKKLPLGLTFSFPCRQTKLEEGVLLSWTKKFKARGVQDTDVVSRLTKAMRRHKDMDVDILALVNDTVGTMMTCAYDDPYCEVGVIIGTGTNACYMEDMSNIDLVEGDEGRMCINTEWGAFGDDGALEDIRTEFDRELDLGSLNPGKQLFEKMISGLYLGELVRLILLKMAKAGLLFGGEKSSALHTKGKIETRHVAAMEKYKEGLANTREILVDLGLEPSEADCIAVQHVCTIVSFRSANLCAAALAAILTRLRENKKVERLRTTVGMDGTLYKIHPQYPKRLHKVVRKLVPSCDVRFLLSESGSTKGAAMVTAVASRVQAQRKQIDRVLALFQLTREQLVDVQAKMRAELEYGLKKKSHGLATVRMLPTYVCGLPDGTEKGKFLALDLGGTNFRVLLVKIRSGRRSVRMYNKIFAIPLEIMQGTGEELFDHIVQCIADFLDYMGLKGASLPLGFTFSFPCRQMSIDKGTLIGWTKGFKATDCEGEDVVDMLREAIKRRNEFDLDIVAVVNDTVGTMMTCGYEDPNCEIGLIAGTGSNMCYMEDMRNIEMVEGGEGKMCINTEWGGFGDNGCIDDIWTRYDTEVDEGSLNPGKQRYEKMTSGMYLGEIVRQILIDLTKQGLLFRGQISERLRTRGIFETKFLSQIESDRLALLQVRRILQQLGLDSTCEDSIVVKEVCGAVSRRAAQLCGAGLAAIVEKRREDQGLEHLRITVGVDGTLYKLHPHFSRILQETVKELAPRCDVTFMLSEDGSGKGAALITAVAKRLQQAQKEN
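Test system: Recombinant HKDC1 (HK5) hexokinase enzyme, produced in-house | Input: HKDC1 at 5 µg/mL | Buffer or medium: Tris pH 8.0 buffer with MgCl2, Tween-20, BSA, BME | Schedule: 90 min reaction incubation at room temperature, dark | Technique: Resazurin-to-resorufin fluorescence via G6PDH and diaphorase coupling, 525/613 nm | Controls: DMSO wells with and without enzyme mix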
Apaf-1 inh conf: Apaf-1 inhibitors, single-dose retest, confirmation, biochemical, fluorescence, DEVD-Rh110, 20 µM; shares compounds with Apaf1 inhib; reconstituted apoptosome, caspase-3 DEVD-Rh110 fluorescence; inhibition, % at 20 µM; 1,800 tested, 25% active; AID 504614, 2011;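 active = mean inhibition of at least 40% at 20 µM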
Rh110 quench: Rh110 fluorescence interference by putative Apaf-1 inhibitors, confirmation, artefact control for Apaf-1 inhibitor project, biochemical, 20 µM | shares compounds with Apaf1 inhib | quenched caspase reaction | activation (fluorescence interference), % at 20 µM | 1,800 tested, under 10 active | AID 504615, 2011;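 active = signal rise of 40% or more at 20 µM, treated as a fluorescence artifact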
Apaf1 inh interf: fluorescence interference of Apaf-1 inhibitor hits, dose response, artefact control for Apaf-1 inhibitor project; shares compounds with Apaf1 inhib; fluorescence interference counterscreen, Apaf-1 assay format; IC50, µM; 460 tested, under 10 active; AID 588538, 2011; call rule not given here
Numbers stand for hits; . = inactive; / = no result shown.

SMILES	DTT redox prof	UBC9 SUMO inh	Apaf1 inhib	GSTO1 inh	HKDC1 inh	Apaf-1 inh conf	Rh110 quench	others
Nn1c(SCC(=O)Nc2nccs2)nnc1-c1ccccn1	/	/	.	.	.	/	/
CC(Sc1nnc(C2CC2)n1C1CC1)C(=O)c1ccc(Br)cc1 (configuration not stated)	/	/	.	/	.	/	/
COc1ccc(CCNC(=O)CSc2ccc3ccccc3c2)cc1OC	.	.	.	.	.	/	/
CCOc1ccc2nc(N(CCN(C)C)C(=O)c3ccc4c(c3)CCCC4)sc2c1	/	.	55	.	.	.	.
O=C(CC1Nc2cccc3cccc(c23)NC1=O)Nc1ccc(F)cc1 (configuration not stated)	.	67.9	95.6	.	.	.	.
CCn1cc(C(=O)NCCCN2CCN(C)CC2)c(=O)c2cc(S(=O)(=O)N3CCc4ccccc4C3)ccc21	.	.	.	.	.	/	/
CC(=O)Nc1ccc(NC2=C(Cl)C(=O)c3ccccc3C2=O)cc1	.	.	.	/	.	/	/
COc1ccc(-c2oc3ncnc(NCCCN4CCOCC4)c3c2-c2ccc(OC)cc2)cc1	.	.	.	.	.	/	/
Cc1cccc(NC(=O)CSCC(=O)N(C)Cc2ccc(Cl)c(Cl)c2)c1	/	/	63	/	.	46	.	Apaf1 inh interf=.
O=C(CN1C(=O)NC2(CCOc3ccccc32)C1=O)NCCc1ccccc1 (configuration not stated)	/	/	.	/	.	/	/
C=CCN1C=C2C(=O)C(C)(OC(=O)CCC(=O)OC)C(=O)C=C2C=C1C1CC1 (configuration not stated)	/	.	43	37	.	53	.	Apaf1 inh interf=.
CCCCCCNC(=O)N[C@@H](C(=O)NCCC[C@H]1CN2C(=NC[C@@H]2Cc2ccccc2)N1CCc1cccc(OC)c1)C(C)C	/	.	54	.	.	.	.
c1csc(-c2nc3c4ccccc4c4ccccc4c3[nH]2)c1	.	.	44	.	.	.	.
CN(C)CCCNC(=O)C[C@H]1C[C@H](C(=O)N2CCCCC2)[C@@]2(C)c3[nH]c4cc(-c5ccco5)ccc4c3CCN2C1=O	/	/	42	/	.	.	.
CC(C)N1CCc2c(sc(NC(=O)c3ccc(S(=O)(=O)N4CCc5ccccc54)cc3)c2C(N)=O)C1	.	.	46	.	.	.	.
O=C(O)c1cc(Cl)c2c(c1)OCO2	/	.	.	.	.	/	/
COc1ccc2nc(-n3c(C)ccc3C)sc2c1	.	.	.	.	.	/	/
CCN1CCN(c2cc(N3CCN(C(=O)c4ccco4)CC3)c3c4c(onc24)-c2ccccc2C3=O)CC1	/	.	42	.	.	.	.
COc1cccc(CNc2cccc3cccnc23)c1O	.	.	71.5	.	.	.	.
O=C1C(=O)N(CCN2CCOCC2)C(c2ccccc2)/C1=C(\O)c1ccc2c(c1)OCCO2 (configuration not stated)	/	.	50	.	.	.	.
Cc1ccc(C)c(N2N=C(C(=O)Nc3cccnc3)CCC2=O)c1	/	/	.	/	.	/	/
CCN(CC)C(=O)[C@H]1C[C@H](CC(=O)NCc2cccc(C(F)(F)F)c2)C(=O)N2CCc3c([nH]c4ccc(Cl)cc34)[C@]12C	/	/	46	/	.	.	.
CCC(C)Sc1ccc(-c2nc3cc(C)ccn3c2NC2CCCCC2)cc1 (configuration not stated)	/	/	.	/	.	/	/
CCc1ccc(N2C(=O)C(Cl)=C(Nc3ccc(C(=O)N4CCCC4)cc3)C2=O)cc1	/	/	41	/	.	.	.
OC(CNC1CCCc2ccccc21)COc1ccc2ccccc2c1 (configuration not stated)	.	.	47	.	.	.	.
SMILES	DTT redox prof	UBC9 SUMO inh	Apaf1 inhib	GSTO1 inh	HKDC1 inh	Apaf-1 inh conf	Rh110 quench	others
O=C1c2[nH]nc(-c3ccccc3O)c2C(c2cccc(Cl)c2)N1Cc1ccco1 (configuration not stated)	.	.	42	.	.	.	.
CCOc1ccccc1C(=O)Oc1cc(C)[nH]c(=O)c1[N+](=O)[O-]	/	.	.	.	.	/	/
COc1cc(/C=N/NC(=O)c2cccc(S(=O)(=O)N3CCCC3)c2)ccc1O	/	/	.	.	.	/	/
COCCNC(=O)CN1C(=O)NC2(CCOc3ccccc32)C1=O (configuration not stated)	/	.	46	.	.	.	.
COc1ccc(C(=O)/C=C/C(=O)N(CC(=O)NC2CCCCC2)CC2CCCO2)c(O)c1 (configuration not stated)	.	.	49.3	.	.	.	.
CCCCCCOc1ccc(/C(C)=N/NC2=NCCN2)cc1[N+](=O)[O-]	.	.	54	.	.	45	.	Apaf1 inh interf=.
Cc1cccc(NC(=O)NCc2ccc3c(c2)cc(C)n3C)c1	.	.	54	.	.	.	.
COc1cc(Cl)c(C)cc1NC(=O)CN1C(=O)C2CC=CCC2C1=O (configuration not stated)	/	/	.	/	.	/	/
COc1ccc(C2=NOC(C(=O)Nc3ccc4c(c3)OCCO4)C2)cc1OC (configuration not stated)	/	.	.	.	.	/	/
CCCC(=O)N(Cc1cc(=O)[nH]c2ccccc12)c1cccc(C)c1	/	.	.	.	.	/	/
O=C(c1cccnc1)N1CCN(c2ccc3ccccc3n2)CC1	.	.	.	.	.	/	/
COc1ccccc1C(CNC(=O)c1cccc(S(=O)(=O)Nc2ccc(C)cc2)c1)N(C)C (configuration not stated)	/	.	46	.	.	.	.
CCOC(=O)c1ccc(N2CSC3=C(C#N)C(c4cccs4)CC(=O)N3C2)cc1 (configuration not stated)	.	.	55	.	.	.	.
COc1ccc(CNC(=O)c2ccc(-c3ccccc3)cc2)cc1	.	.	.	.	.	/	/
Clc1ccc(/C=N/c2c(-c3ccc(Cl)cc3)nc3n2CCS3)cc1	.	.	.	.	.	/	/
NC1=NC[C@H](Cc2ccc(O)cc2)N1CC1CCCCC1	/	.	.	.	.	/	/
Cc1cc(O)c2c(c1)C(=O)c1cccc(O)c1C2=O	.	.	/	/	/	/	/
Cc1ccc(NC(=O)c2ccc3nsnc3c2)c(Cl)c1	/	.	.	.	.	/	/
